Screens: PubChem BioAssay, The Scripps Research Institute Molecular Screening Center
CHO parental Ca: counter-screen: ATP calcium response change in parental CHO cells; parental CHO-K1, ATP-induced calcium, Fluo-8 fluorescence; inhibition, % at 5.6 µM; AID 463079; 330,000 tested, 0.63% active;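 active = inhibition above that plate's mean sample inhibition plus 3 SD, cut at about 26% in these data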;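 note: 0% = ATP-challenged DMSO wells and 100% = DMSO wells without ATP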
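Material – parental CHO cells · Reagent – ATP stimulus · Compound – single nominal dose of 5.6 µM per compound · Detection – Fluo-8 fluorescence · Read-out basis – percent inhibition of calcium signal · Controls – ATP-challenged DMSO wells low, unchallenged DMSO wells high · Repeats – no replicates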
TAAR1 antagonist: antagonists of human TAAR1; CHO RD-HGA16 TAAR1, Fluo-8 calcium fluorescence, antagonist; 360,000 tested, 1.5% active; Q96RJ0; inhibition, % at 3 µM;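 active = inhibition above a per-plate cutoff, the mean inhibition of test compounds on that plate plus 3 SD, cut at about 49% in these data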;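 note: 0% = DMSO plus EC80 beta-PEA response and 100% = DMSO alone without agonist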
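System: RD-HGA16 CHO cells with stable hTAAR1 and Gα16 | Probe or stimulus: EC80 β-phenethylamine stimulus | Dosing: 3 µM, single point | Times: Dye loading 75 min at 37 °C, then 30 min room temperature | Measured by: Fluo-8 calcium-sensitive fluorescence | Read-out basis: % inhibition of agonist calcium response | Replicates: n of 1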
GalR3 antag: blocks the human galanin receptor 3 | O60755 | HEK293 GalR3-CNG cAMP membrane potential fluorescence; galR3 body fused to GalR1 C-terminus | inhibition, % at 3 µM | 360,000 tested, 0.44% active | AID 651719;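 active = inhibition above the screen-wide average plus 3 SD, cut at about 13% in these data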;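 note: forskolin and galanin both at EC90 stimulate the cells; cAMP rise reported by CNG channel membrane potential dye signal; 0% = forskolin plus galanin with DMSO and 100% = forskolin alone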
OX1R antag-1: blocks the human orexin 1 receptor; O43613; OX1R-expressing cells, FRET antagonist read-out; inhibition, % at 6.6 µM; 330,000 tested, 1.8% active; in the data active = inhibition mostly above about 38%, no sharp cut-off; inactive = mostly below about 40%;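 note: 0% = agonist challenge alone and 100% = reference antagonist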
Target sequence (O43613 whole entry, looked up): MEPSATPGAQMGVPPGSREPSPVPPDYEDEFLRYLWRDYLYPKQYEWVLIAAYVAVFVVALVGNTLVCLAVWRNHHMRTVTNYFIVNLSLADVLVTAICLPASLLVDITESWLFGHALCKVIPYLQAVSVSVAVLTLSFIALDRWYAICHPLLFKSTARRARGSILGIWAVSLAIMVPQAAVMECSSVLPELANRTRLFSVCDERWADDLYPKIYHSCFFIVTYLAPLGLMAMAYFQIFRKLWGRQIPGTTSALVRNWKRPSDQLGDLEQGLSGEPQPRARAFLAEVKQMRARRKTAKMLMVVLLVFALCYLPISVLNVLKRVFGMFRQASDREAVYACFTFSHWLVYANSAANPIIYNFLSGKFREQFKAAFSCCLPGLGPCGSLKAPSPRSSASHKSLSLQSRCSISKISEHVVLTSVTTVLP
TAAR1 ag: human TAAR1 agonism; CHO RD-HGA16 TAAR1, Fluo-8 calcium fluorescence; vehicle wells 0%, saturating PEA agonist 100%; 360,000 tested, 0.99% active; Q96RJ0; activation, % at 3 µM; AID 624467;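 active = activation above the mean activation of all test compounds in the run plus 3 SD, cut at about 38% in these data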
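System: CHO RD-HGA16 cells carrying human TAAR1 plus Gα16; Incubation: 17-24 h seeding, 75 min 37 °C dye, 30 min RT; Measured by: Fluo-8 fluorescence, 5 s baseline then 140 s kinetic read; Control set: DMSO and PEA EC100; Replication: single well for each compound.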
OX1R antag-2: human HCRTR1 antagonism | 330,000 tested, 0.43% active | AID 434989 | O43613 | inhibition, % at 5 µM | CHO/OX1R cells, Fluo-8 calcium fluorescence, orexin A;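 active = inhibition above its plate's threshold, mean inhibition of all tested compounds on the plate plus 3 SD, cut at about 37% in these data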;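 note: 0% = orexin A challenge wells and 100% = SB-334867-A antagonist wells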
* = called active by the depositor; . = not tested or not shown. Compounds with a hit are over-represented: about 4.3% of the library has one in this group of screens.

SMILES	CHO parental Ca	TAAR1 antagonist	GalR3 antag	OX1R antag-1	TAAR1 ag	OX1R antag-2
COC(=O)c1cccc(-n2c(C)cc(/C=C3\SC(=O)NC3=O)c2C)c1	.	-4	1	.	6	.
CC(=O)c1ccc(NC(=O)c2ccc([N+](=O)[O-])o2)cc1	.	-4	-10	.	8	.
COc1ccc(C(=O)CSc2nc3ccccc3n2CC(=O)c2ccccc2)cc1	-26	59*	-7	-2	19	-9
Cc1ccc(C)c(CN2CCN(c3ncccn3)CC2)c1	-3	-11	-9	6	11	-18
Cc1ccc(-c2csc(C(O)c3cccc(Cl)c3)n2)cc1C (stereo not drawn)	.	15	-5	.	1	.
O=C(Nc1cccs1)Nc1ccc(F)cc1F	-12	-10	0	31	39*	4
Cc1onc(-c2ccccc2Cl)c1C(=O)NCCn1c(C)cc2ccccc21	-3	.	.	46*	.	7
O=C(/C=C\c1ccco1)Nc1nc(-c2ccc3ccccc3c2)cs1	-32	49*	1	43	9	-4
Cc1cc(C)nc(SCc2nc(N)nc(-c3ccccc3O)n2)n1	-13	10	-4	55*	8	12
NS(=O)(=O)c1ccc(NC2=CC(=O)C(=O)c3ccccc32)cc1	4	-2	-7	60*	14	8
COc1cccc(/C=C2\SC(=S)N(CCCC(=O)N(CCO)c3ccccc3)C2=O)c1	-24	49*	1	18	4	-15
Cc1ccc2c(c1)nnn2C1CCN(S(=O)(=O)c2ccc3ccccc3c2)CC1	-19	8	-10	3	3	-10
Cn1c(O)c(N=Nc2nc(-c3ccccc3)cs2)c2ccccc21	-8	-3	-10	11	7	-17
Cc1ccc(S(=O)(=O)N2CCC(=O)N(CCOCc3ccc(C(F)(F)F)cc3)CC2)cc1	49*	5	9	45	9	-20
COc1cccc(OC)c1C(=O)NC(=S)Nc1cc(-c2nc3ccccc3[nH]2)ccc1Cl	-17	50*	4	74*	11	20
Cc1cc(C(C#N)c2cccc(Cl)c2)n2ncnc2n1 (stereo not drawn)	-7	41	-3	76*	12	0
CC1(C)CC(=O)C=C(Nc2ccc([N+](=O)[O-])cc2)C1	-8	9	-9	29*	0	-16
CC(C)NC(=O)NC(=O)COC(=O)c1c2c(nc3ccccc13)CCC2	-10	52*	-8	8	10	-29
C[C@H](CO)N1C[C@H](C)[C@@H](CN(C)S(=O)(=O)c2cccs2)OCc2cnnn2CCCC1=O	.	-20	6	.	3	.
Cc1cccc(OCC(=O)NC(C)C(=O)N/N=C/c2c(OCc3ccccc3)ccc3ccccc23)c1 (stereo not drawn)	-6	.	.	43*	.	2
CCCc1cc(=O)[nH]c(Nc2ccc(O)cc2)n1	-1	-14	-6	11	8	-5
OCCNc1nc(-c2ccccc2)nc2c1oc1ccccc12	-23	-11	-2	40*	0	-14
CN1OC[C@@H]2CN(C(=O)c3ccc(C#N)cc3)[C@H](c3cccc(Br)c3)C[C@@H]21	.	-19	0	.	1	.
O=C(Cc1coc2ccc3ccccc3c12)NC1CCCc2ccccc21 (stereo not drawn)	-36	1	-8	66*	-2	-2
Cc1cc(C)n(CC(=O)N/N=C/c2cccs2)n1	1	1	-1	3	10	-16
Cc1cc(Br)ccc1NC(=O)CN1C(=O)C2C3CC(c4ccccc4)C(C3)C2C1=O (stereo not drawn)	31*	45	-6	10	13	40
O=C(Nc1cccc(Cl)c1)Nc1ccc2nccnc2c1	10	58*	-8	34*	47*	8
COc1cccc2c(=O)c3ccccc3oc12	-7	11	-8	62*	13	-9
COc1ccc2ccccc2c1C(O)c1nccn1C (stereo not drawn)	-1	21	-3	64*	21	-7
CC(C)NC(=O)c1cc(C2CCCCN2C(=O)c2ccc(C(C)C)cc2)on1 (stereo not drawn)	.	-13	-5	.	1	.
